Assay outcomes as filed in PubChem.
Hits are enriched below; roughly 2.2% of the tested compounds scored in any of these assays.
Mcl1 Bid PPI: Mcl-1/Bid interaction inhibition; TR-FRET Mcl-1/Bid-Dy647 peptide binding, 1536-well; AID 1021; actives 0.97% (n = 220,000); inhibition, % at 21.7 µM;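 active = compounds that cut the binding signal by more than half at the single screening dose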;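 note: His-tagged Mcl-1 with europium anti-His antibody binding Bid BH3 peptide; 0% = Mcl-1 plus peptide wells and 100% = peptide-only wells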
Mcl1 Noxa PPI: disrupts binding of human Mcl-1 to Noxa peptide. Q07820. TR-FRET Mcl-1/Noxa peptide binding, 2 h. inhibition, % at 21.7 µM. actives 1.5% (n = 220,000);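 active = compounds that cut the protein-peptide binding signal by more than 50% relative to plate controls in a single-dose test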;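 note: His-tagged Mcl-1 with rhodamine Noxa BH3 peptide and terbium anti-His antibody; 0% = Mcl-1 plus Noxa peptide wells and 100% = peptide-only wells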
EBV gp42 block: EBV gp42 inhibition | Q1HVG2 | Fluorescence polarization binding assay, mP read-out | inhibition, % (tested at 21.74 µM) | actives 0.42% (n = 220,000); in the data active = inhibition above about 50%
Target sequence (Q1HVG2 whole entry, looked up): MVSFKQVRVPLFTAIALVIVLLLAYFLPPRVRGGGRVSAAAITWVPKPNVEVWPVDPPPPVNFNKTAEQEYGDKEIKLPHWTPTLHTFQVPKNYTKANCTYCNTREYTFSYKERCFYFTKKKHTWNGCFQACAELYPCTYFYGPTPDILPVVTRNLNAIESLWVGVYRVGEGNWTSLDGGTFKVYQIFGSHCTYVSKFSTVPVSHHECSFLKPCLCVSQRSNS
MCL1 BIM primary: inhibitors of human MCL1 binding to BIM-BH3 peptide. inhibition, % at 10.9 µM. Q07820. AID 2057. actives 0.68% (n = 320,000). GST-MCL1 / FITC-Bim-BH3 fluorescence polarization;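 active = inhibition above the mean inhibition of all tested compounds plus 3 SD, set per campaign, cut at about 40% in these data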;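 note: 0% = DMSO wells and 100% = unlabeled Bim-BH3 peptide control; higher means more loss of mP so more displacement of Bim peptide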
RBBP9 inhibitor: inhibitors of human serine hydrolase RBBP9; O75884; recombinant RBBP9, FP-Rh probe fluorescence polarization; inhibition, % at 7.94 µM; actives 0.2% (n = 220,000); AID 1515;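 active = inhibition above the campaign mean of all tested compounds plus 3 SD, cut at about 14% in these data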;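 note: plate controls were DMSO wells with RBBP9 for no effect and wells lacking RBBP9 protein for full effect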
Target sequence (O75884 whole entry, looked up): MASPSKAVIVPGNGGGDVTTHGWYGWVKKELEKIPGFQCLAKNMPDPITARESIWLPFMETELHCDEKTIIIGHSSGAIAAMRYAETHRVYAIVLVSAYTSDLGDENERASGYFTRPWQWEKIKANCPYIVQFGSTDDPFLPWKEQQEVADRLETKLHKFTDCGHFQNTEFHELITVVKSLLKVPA
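system = RBBP9 protein | input = RBBP9 at 2.5 µM in dispensed solution, before mixing | measured by = fluorescence polarization (mP), excitation 525 nm, emission 598 nm | incubation = enzyme-compound preincubation 30 min, then probe labeling 45 min, 25 °C | buffer or medium = Tris-NaCl-Pluronic buffer, pH 8.0 | compound = single dose 7.94 µM | also added = FP-Rh probe, 375 nM dispensing solution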
Bim-Mcl-1: inhibitors of Bim-Mcl-1 interaction, human; Bead-based flow cytometry, Bim peptide-Mcl-1 binding; inhibition, % at 10 µM; actives 0.1% (n = 190,000); in the data active = inhibition above about 40%;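 note: 0% = no compound tracer wells and 100% = peptide blocker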
Numbers without * were called inactive; · = no result shown.

SMILES	Mcl1 Bid PPI	Mcl1 Noxa PPI	EBV gp42 block	MCL1 BIM primary	RBBP9 inhibitor	Bim-Mcl-1
CCn1c(SCCC(=O)O)nnc1-c1cccnc1	-11	-6	4	2	-2	0
Cn1c(/C=C/c2ccc(Br)cc2)c([N+](=O)[O-])c(=O)n(C)c1=O	·	·	·	4	·	·
O=C(Nc1ccc(Cl)c(Cl)c1)c1ccc(Cl)c(Cl)c1	-24	9	5	2	-76	·
O=C(COc1ncnc2cc([N+](=O)[O-])ccc12)NCc1ccc2c(c1)OCO2	12	60*	14	9	0	6
Cc1cccc2cc(/C=N/NC(=O)c3ccccc3O)c(Cl)nc12	28	83*	26	2	-3	-3
O=C1/C(=C\c2ccccn2)SC(=S)N1c1ccc(S(=O)(=O)Nc2nccs2)cc1	-77	82*	-17	11	0	·
CCOc1ccc(OCCC(=O)OCC(=O)N2CCN(S(=O)(=O)c3ccc(Cl)cc3)CC2)cc1	·	·	·	-8	·	·
Cc1ccc(C2NC(=O)NC(O)(C(F)(F)F)C2C(=O)c2ccccc2)o1 (configuration not stated)	-6	-14	-11	5	-3	13
Oc1ccc(Nc2nc(NCC3CCCO3)c3ccccc3n2)cc1 (configuration not stated)	-32	55*	4	·	-9	0
O=c1[nH]c(CN2CCN(c3ccc(O)cc3)CC2)nc2scc(-c3ccc(Cl)cc3)c12	-55	66*	-7	9	0	11
Cc1ccc(NC(=O)CCC(=O)NNC(=S)Nc2ccc(F)cc2F)cc1C	·	·	·	-3	·	·
Cc1occc1C(=O)NNC(=O)Nc1ccc([N+](=O)[O-])cc1	82*	4	-6	-8	2	0
Cc1ccc2c(c1)C1CN(C)CCC1N2S(=O)(=O)c1cc(C(F)(F)F)ccc1Cl (configuration not stated)	·	·	·	3	·	·
COc1ccccc1C(=O)N1CCC(N2CCN(c3ccccc3)CC2)CC1	56*	-68	-12	3	-4	·
COc1ccc(N=C2NC(=O)/C(=C/c3ccco3)S2)cc1	-37	-4	-7	4	-4	·
O=C(c1ccc(O)cc1)c1ccc(O)cc1O	-19	-4	13	12	-10	·
COc1ccc(O)c(-c2cn[nH]c2-c2cccs2)c1	-16	55*	-3	-1	0	-1
Nc1cc2nc[nH]c2cc1N	-9	74*	-19	·	4	8
Cc1cccc(N(C)S(=O)(=O)c2csc(C(N)=O)c2)c1	·	·	·	-1	·	·
O=c1c(NCCc2ccccc2)c(-c2ccccc2)c1=O	·	·	·	-3	·	·
Cc1cc(/C=N/NC(=O)COc2cccc3cccnc23)c(C)n1-c1ccc(O)cc1	-10	72*	-10	9	-7	-1
COc1ccccc1C1C=C(c2ccccc2)Nc2nnnn21 (configuration not stated)	-14	9	-7	2	-1	1
Cc1ccc(Oc2coc3cc(OC(=O)c4cccs4)ccc3c2=O)cc1	-21	-8	-27	2	-7	-1
CCc1ccc(NC(=O)c2noc3c2CCC3)cc1	7	41	-3	26	7	-1
CC(C)CC(=O)Nc1ccnn1C1CCN(C(=O)c2ccc(Cl)cc2F)CC1	·	·	·	0	·	·
SMILES	Mcl1 Bid PPI	Mcl1 Noxa PPI	EBV gp42 block	MCL1 BIM primary	RBBP9 inhibitor	Bim-Mcl-1
COc1ccc(/C=C2\SC(=O)N(CCC(=O)Nc3ccc(S(=O)(=O)Nc4nccs4)cc3)C2=O)cc1	23	93*	1	1	-2	-2
O=C1C(=Cc2cccn2-c2ccccc2)C(=O)c2ccccc21	73*	102*	-44	42*	-6	4
CCCc1nc2oc3ccccc3c(=O)c2c(=O)n1-c1ccc(C)cc1	7	2	6	0	-10	·
CCc1cc(C(=O)N=Nc2c(O)[nH]c3ccc([N+](=O)[O-])cc23)c2ccccc2n1	-48	92*	31	38	1	-1
COc1ccc(CN2CCN(c3ncccn3)CC2)c(OC)c1	36	18	-2	4	-3	1
OCCC1CN(C2CCN(c3ccccc3)CC2)CCN1Cc1ccc(F)c(F)c1 (configuration not stated)	-15	0	-3	-1	-8	-2
O=C(Nc1ccc(N2CCOCC2)cc1)Nc1ccc2nsnc2c1	-50	61*	-2	4	-2	4
O=C(O)c1ccc(Cl)c(S(=O)(=O)Nc2ccccc2C(=O)Nc2ccc(Cl)cc2)c1	·	·	·	5	·	·
CCOc1cc(O)c(-c2[nH]ncc2-c2nc(C)cs2)cc1CC	21	3	-10	7	-3	·
CC1CCC(C(C)C)C2=C1C(C#N)(C#N)C(C#N)(C#N)C(c1ccccc1)N2 (configuration not stated)	-36	56*	-2	10	-2	0
O=C(Nc1ccc(S(=O)(=O)NC2=NCCCCC2)cc1)c1cc(S(=O)(=O)N2CCOCC2)ccc1F	·	·	·	-14	·	·
CCOC(=O)c1c(C)[nH]c(C2=NNC(=NC3CC3)SC2)c1C	-33	64*	-10	4	-3	0
COc1ccc(/C=C(\C#N)C(=O)NCc2cccnc2)cc1OC	-40	20	-10	13	-13	0
COc1ccc(C)cc1NCc1cc(=O)oc2cc(-c3ccccc3)c(O)cc12	-22	24	1	-2	1	-4
O=C(Nc1cccc([N+](=O)[O-])c1)N1CCCCCC1	·	·	·	-4	·	·
C=CCN1C(=O)/C(=C2/Sc3ccc(OC)cc3N2C)SC1=Nc1cccc(O)c1	54*	58*	-76	-9	-6	-1
O=C(O)c1nccnc1C(=O)Nc1ccc(Cl)cn1	·	·	·	1	·	·
CN(C)c1ccc(N=Cc2nc(-c3ccccc3)oc2O)cc1	-127	21	166*	-138	-5	-2
Cc1cccn2c(=O)c3cc(C#N)c(=NC(=O)c4ccccc4)n(Cc4ccco4)c3nc12	·	·	·	31	·	·
CCOC(=O)Cc1csc(NC(=O)c2sc3nc4c(C)cc(C)cc4cc3c2N)n1	27	64*	3	-4	-10	-4
Cc1ccc(C)c(C(=O)COC(=O)CCCC(=O)Nc2cc(C(F)(F)F)ccc2Cl)c1	94*	13	-16	5	0	27
CCN(CC)c1ccc(Nc2nc(N3CCOCC3)c3ccccc3n2)cc1	22	54*	-1	23	-1	3
CN(C(=O)Nc1ccccc1)C1CCCc2ccccc21 (configuration not stated)	·	·	·	-4	·	·
CCCCN(C)C(=O)C1CCCN(S(=O)(=O)c2ccc3c(c2)CC(C)N3C(=O)C2CC2)C1 (configuration not stated)	·	·	·	-6	·	·
